# RanGTP-Imp inh: inhibitors of RanGTP-importin-beta interaction, primary screen, biochemical, FRET, CFP-Ran, YFP-importin-beta, homogeneous | inhibition, % (test concentration not listed) | cell-free CFP-Ran/YFP-importin-beta FRET ratio | 300,000 tested, 1.1% active | AID 2216;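 active = more than half of the replicate wells show a fall in the fluorescence ratio signal beyond about 16%, limit read from the data, passing the limit was not always enough; inconclusive = exactly half of the replicate wells pass the set limit; inactive = fewer than half of replicates pass the limit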;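 note: 0% = DMSO wells and 100% = Ran loaded with GDP instead of GTP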
# Hck Nef HTS: human Hck-Nef kinase inhibition; AID 463187; Recombinant Hck-YEEI plus Nef, Z-Lyte FRET kinase assay; 220,000 tested, 0.68% active; inhibition, % at 20 µM; P08631;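 active = Hck-Nef kinase inhibition above about 50%, limit read from the data; inactive = inhibition below that limit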;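 note: 0% = DMSO with Hck plus Nef and 100% = Hck alone without Nef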
# Tb hexokinase: T. brucei hexokinase 1 inhibition; 220,000 tested, 0.11% active; recombinant TbHK1, G6PDH-coupled NADH A340; inhibition, % at 10 µM;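 active = inhibition of 50% or more in the single-dose primary screen; inactive = inhibition below 50%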
# Runt-SMMHC FRET: inhibitors of human RUNX1 Runt domain binding to CBFb-SMMHC. Q01196+Q13951. Cerulean-Runt/Venus-CBFb-SMMHC FRET ratio 530/480, 1 h. inhibition, % at 20 µM. 220,000 tested, 0.74% active;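 active = mean inhibition across duplicate retests at 20 µM reaching about 50%, limit read from the data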;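 note: 0% = DMSO wells and 100% = wells with excess untagged CBFb-SMMHC; inhibitors lower the FRET ratio by blocking Runt binding to CBFb-SMMHC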
# Target sequence (Q01196 whole entry, looked up, the tested form may be a part): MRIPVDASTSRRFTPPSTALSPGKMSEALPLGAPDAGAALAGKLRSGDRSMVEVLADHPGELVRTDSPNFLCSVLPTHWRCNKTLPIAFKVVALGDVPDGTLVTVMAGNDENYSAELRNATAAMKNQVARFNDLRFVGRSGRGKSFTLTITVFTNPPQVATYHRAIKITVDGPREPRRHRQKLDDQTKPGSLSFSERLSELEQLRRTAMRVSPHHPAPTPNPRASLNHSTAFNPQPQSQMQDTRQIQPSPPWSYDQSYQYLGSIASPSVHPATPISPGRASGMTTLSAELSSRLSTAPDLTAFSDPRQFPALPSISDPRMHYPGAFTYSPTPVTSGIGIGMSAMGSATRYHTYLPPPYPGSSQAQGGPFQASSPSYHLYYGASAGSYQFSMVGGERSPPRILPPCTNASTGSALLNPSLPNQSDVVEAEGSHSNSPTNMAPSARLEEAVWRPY
# Target sequence (Q13951 whole entry, looked up, the tested form may be a part): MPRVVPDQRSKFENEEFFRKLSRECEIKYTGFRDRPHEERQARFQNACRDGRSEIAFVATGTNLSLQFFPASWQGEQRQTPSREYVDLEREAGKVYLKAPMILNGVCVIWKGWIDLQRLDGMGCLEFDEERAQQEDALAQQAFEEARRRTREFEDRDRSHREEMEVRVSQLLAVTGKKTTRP
# Runt-CBFb FRET: inhibitors of human RUNX1 Runt domain binding to CBFb. Q01196+Q13951. inhibition, % at 20 µM. AID 1496. 220,000 tested, 0.46% active. Cerulean-Runt/Venus-CBFb FRET ratio 530/480, 1 h;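 active = inhibition over about 50% at 20 µM in the single-dose screen, limit read from the data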;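 note: 0% = DMSO wells and 100% = excess unlabeled CBFb competitor control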
#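 Assay system: Cerulean-tagged RUNX1 Runt domain (FRET donor) fusion protein / Amount: 100 nM each of Venus-CBFb and Cerulean-Runt domain / Medium: Tris buffer pH 7.5 with salts and BSA / Also added: Venus-CBFb 100 nM / Schedule: 1 h complex formation plus 1 h compound treatment, room temperature / Signal: FRET fluorescence / Read-out: loss of energy transfer signal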
# p97 ATPase inh: human p97 ATPase inhibition. P55072. recombinant p97 ATPase, Kinase-Glo ATP luminescence, 3 h. inhibition, % at 8 µM. 220,000 tested, 0.42% active. AID 1481; in the data active = inhibition above about 15%;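 note: 0% = DMSO vehicle and 100% = wells lacking enzyme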
# Hck-Nef confirm: Hck-Nef kinase inhibition, confirmation; 1,300 tested, 28% active; calls only at 10 µM; shares compounds with Hck Nef HTS; Recombinant Hck-YEEI:Nef, Z-Lyte FRET kinase assay;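 active = average inhibition of at least 50%, with Z-scores no higher than 3 in both the phospho-tyrosine peptide and fluorescence counterscreens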
# * hit, by the source's call; i = inactive; ? = inconclusive; . = no result shown; + = active, no number. Most compounds without a hit are left out; they make up all but 2.1% or so of the library.
SMILES,RanGTP-Imp inh,Hck Nef HTS,Tb hexokinase,Runt-SMMHC FRET,Runt-CBFb FRET,p97 ATPase inh,Hck-Nef confirm
Cc1ccccc1-n1ncc2c1CC(C)(C)CC2NC(=O)c1snnc1C (configuration not stated),2.5,.,.,.,.,.,.
C=CCN1C(=O)SC(Cc2cccc(OC)c2O)C1=O (configuration not stated),3.2,19.6,-1.8,0.3,3.6,0.7,.
CCCc1cc(=O)oc2cc(C)c(CN3CCCC3)c(O)c12,2.9,2.0,2.4,-18.8,-4.5,7.2,.
Fc1ccccc1/C=N/Nc1ncnc2nc[nH]c12,-2.8,55.7*,-34.2,-0.9,-0.1,7.1,+
Cc1ccc(/C=c2\sc3nc(-c4ccccc4Br)nn3c2=O)o1,-0.7,6.2,3.1,0.8,25.3,0.2,.
CCn1c(C)nc2cc(C(=O)N/N=C/c3ccc(O)c(O)c3O)ccc21,4.2,74.9*,6.1,13.6,29.1,8.5,+
CCOC(=O)N1CCN(c2ccccc2OC)CC1,1.8,16.1,-9.5,1.1,1.1,-2.7,.
OCCNc1nc(-c2ccccc2)c2cc(Cl)ccc2n1,1.3,11.5,-8.4,90.5*,48.8,-0.4,.
O=C(O)COc1ccccc1/C=N/Nc1ccc(S(=O)(=O)Nc2ccc(Cl)cc2)cc1[N+](=O)[O-],-0.4,104.3*,-8.6,-16.7,-10.6,-0.3,i
CCCSc1nc2c(cnn2-c2ccccc2)c(=O)n1N,-5.7,76.4*,6.2,-0.5,2.6,-5.6,+
Cc1ccc(OC(=O)c2ccc([N+](=O)[O-])cc2Cl)cn1,-1.2,.,.,.,.,.,.
COc1ccc(NC(C)(C)c2nnnn2-c2c(C)cccc2C)cc1,3.7,9.4,0.5,-0.3,-2.4,-2.4,.
CN(C)S(=O)(=O)c1cc(C(=O)OCCn2cnc3c2c(=O)n(C)c(=O)n3C)ccc1Cl,2.7,21.5,0.3,-1.2,-0.5,3.1,.
Cc1c(N=C2C=CC(=O)c3ccccc32)c(=O)n(-c2ccccc2)n1C,-1.6,50.6*,-1.3,4.4,12.2,5.0,i
Cc1cc(C(=O)COC(=O)c2cc(O)c3ccccc3c2O)c(C)n1CC1CCCO1 (configuration not stated),.,92.8*,-6.7,-30.1,4.4,6.3,i
CN(C(=O)c1sc2nc(N3CCOCC3)c3c(c2c1N)CCCC3)c1ccccc1,5.3,52.6*,-10.3,7.4,14.7,-1.4,i
Cc1nc(SCC(=O)Nc2ccc3c(c2)OCCO3)c2oc3ccccc3c2n1,5.4,80.9*,-23.1,-5.4,-0.9,-6.2,i
Cc1ccc(-c2nn3c(C)nnc3s2)cc1NC(=O)c1ccc(-c2ccc(Cl)cc2Cl)o1,.,50.2*,-18.8,-8.7,0.0,-5.3,+
Oc1ccc(Nc2nc(-c3ccc(O)cc3)cs2)cc1,6.5,1.1,1.7,2.1,5.9,14.8*,.
O=C(c1cnn(C(=O)COc2ccc(Cl)cc2)c1)c1ccccc1O,2.3,50.3*,2.5,2.4,-1.6,4.0,+
COc1ccc(N=c2oc3cc(O)ccc3cc2C(=O)Nc2ccccn2)cc1OC,5.1,84.0*,-21.8,92.5*,54.6*,-2.9,i
CCOC(=O)c1sc(N2N=C(C)C(N=Nc3cccc(C)c3)C2=O)nc1C (configuration not stated),-0.4,99.9*,-16.6,-8.1,-1.9,-5.5,+
S=c1[nH]nc(-c2cc(-c3ccccc3)n[nH]2)n1/N=C/C=C/c1ccco1,-0.4,71.3*,0.4,11.2,26.2,8.4,i
CC(=O)OCC1=C(C(=O)O)N2C(=O)C(NC(=O)CCn3nc(C)c(Cl)c3C)C2SC1 (configuration not stated),5.4,9.7,0.6,-0.7,1.9,2.6,.
O=C(Nc1nnc(SCc2c(Cl)cccc2Cl)s1)c1ccc2ncsc2c1,-0.2,110.5*,1.7,-0.1,0.4,3.6,+
SMILES,RanGTP-Imp inh,Hck Nef HTS,Tb hexokinase,Runt-SMMHC FRET,Runt-CBFb FRET,p97 ATPase inh,Hck-Nef confirm
C=CCn1c(=O)c(C(=O)Nc2cc(C)ccn2)c(O)c2ccccc21,5.0,.,.,.,.,.,.
NS(=O)(=O)c1ccc(Nc2nc(-c3ccc(O)cc3)cs2)cc1,3.4,1.9,-12.1,-2.9,4.0,6.7,.
CCOC(=O)c1c(C)[nH]c(C(=O)OCc2csc(CC(=O)Nc3ccccc3C)n2)c1C,1.9,.,.,.,.,.,.
O=c1oc2ccccc2cc1-c1csc(Cc2nc(-c3ccc(Cl)cc3)cs2)n1,5.0,1.7,-4.6,-15.6,-1.7,4.0,.
COc1ccc2oc(C(=O)Nc3nc(-c4ccccn4)cs3)c(C)c2c1,7.0,.,.,.,.,.,.
Cc1ccc2nc(NC(=O)c3cccc(-c4cc5ccccc5oc4=O)c3)sc2c1,-1.6,63.2*,-0.8,-1.8,-7.1,-5.1,i
CCN(CC)CCn1c(=S)[nH]c2cc(C(=O)NCc3ccccc3Cl)ccc2c1=O,1.5,.,.,.,.,.,.
O=C1NC(=O)N(Cc2ccccc2F)C1=O,-1.5,.,.,.,.,.,.
COc1ccccc1CCCNC(=O)C1CCC(=O)N(CCc2cccc(F)c2)C1 (configuration not stated),1.6,.,.,.,.,.,.
CCC12CN3CC(CC)(CN(C1)C3c1ccc([N+](=O)[O-])o1)C2=O (configuration not stated),3.8,50.1*,-10.2,-1.5,1.3,4.1,i
COc1ccc(NC(=O)CN2C(=O)/C(=C3\SC(=S)N(C4CCS(=O)(=O)C4)C3=O)c3ccccc32)cc1 (configuration not stated),1.9,99.1*,24.5,2.1,14.6,6.3,+
COCCN1CCN(C(=O)c2cc(COc3ccc(Cl)cc3OC)on2)CC1,4.9,.,.,.,.,.,.
COc1cccc2c(=O)c3c([nH]c12)OC(C)(C)C3,0.6,.,.,.,.,.,.
Cc1ccc(S(=O)(=O)[N-]c2nc3ccccc3nc2-n2cc[n+](CCC(C)C)c2)cc1,?,16.6,-13.6,32.5,-1.8,-2.2,.
CCOCC(=O)Nc1c(C)n(C)n(-c2ccccc2)c1=O,2.7,23.3,1.7,-1.8,-1.5,-0.1,.
NC(=S)n1[nH]c(-c2ccc([N+](=O)[O-])cc2)c(N=Nc2cccc([N+](=O)[O-])c2)c1=O,-4.3,76.0*,5.6,-3.2,0.6,2.6,+
CCN(CC)c1ccc(-c2nn3c(-c4ccccc4OC)nnc3s2)cc1,7.8,50.7*,3.0,25.5,5.0,-2.6,i
COc1ccc(C)cc1S(=O)(=O)Nc1ccccc1,6.9,0.6,-1.9,-1.1,-0.3,-4.5,.
